Assay results reported in ChEMBL document CHEMBL4390665, “New 4-phenylcoumarin derivatives as potent 3C protease inhibitors: Design, synthesis, anti-HAV effect and molecular modeling” (Eur J Med Chem, 2019).
In brackets after ≈: the same amount, converted by molar mass.

Columns and labels:
[1] = test system: Hepatovirus A; assay: Antiviral activity against Hepatitis A virus infected in rhesus monkey FRhK4 cells assessed as reduction in virus-induced cytopathic effect incubated for 72 hrs by MTT assay; type: functional, organism-based; conditions: FRhK-4, 72 h
Method in brief: (§1)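 Virucidal format: HAV (10^6 […] TCID50/0.1 ml) was mixed with an equal volume of non-toxic compound concentrations for 1 h at 37 °C. The mixture was added to FRhK-4 monolayers for 1 h, then replaced with medium for 72 h. MTT OD540 was read in triplicate with virus and cell controls to give IC50. TI = CC50/IC50.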

[2] = Cytotoxicity against rhesus monkey FRhK4 cells assessed as reduction in cell viability incubated for 48 hrs by MTT assay; type: cell-based, Macaca mulatta
Method in brief: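 FRhK-4 cells (DMEM, 10% FBS) were seeded at 5 X 10^3 cells/well and grown 24 h. They were exposed to compound at 7.8–1000 µg/mL for 48 h at 37 °C in 5% CO2. MTT (5 mg/mL) was added for 4 h, then DMSO for 30 min, and OD540 read. CC50 was derived from the mean of three ODs versus untreated cells.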

[3] = test system: Hepatovirus A; assay: Antiviral activity against Hepatitis A virus infected in rhesus monkey FRhK4 cells assessed as inhibition in viral adsorption using cells pre-incubated with compound for 24 hrs before viral infection for 1 hr by MTT assay; type: functional, organism-based; conditions: FRhK-4
Method in brief: (§2)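 FRhK-4 monolayers in 24-well plates were exposed to non-toxic compound concentrations for 24 h at 37 °C in 5% CO2. Compound was then removed and HAV added for 1 h, after which the inoculum was replaced with medium for 72 h. MTT OD540 was read in triplicate alongside virus-infected and cell-only controls to give IC50. TI = CC50/IC50.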

[4] = test system: Hepatovirus A; assay: Antiviral activity against Hepatitis A virus infected in rhesus monkey FRhK4 cells assessed as inhibition in viral replication using cells pre-infected with virus before compound exposure for 72 hrs by MTT assay; type: functional, organism-based; conditions: FRhK-4, 72 h
Method in brief: (§3)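 FRhK-4 monolayers were infected with HAV for 1 h. Unbound virus was removed and replaced with medium containing non-toxic compound concentrations, then incubated 72 h at 37 °C in 5% CO2. MTT OD540 was read in triplicate alongside virus-infected and cell-only controls to give IC50. TI = CC50/IC50.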

[5] = Therapeutic index, ratio of CC50 of rhesus monkey FRhK cells to IC50 of antiviral activity against Hepatitis A virus infected in rhesus monkey FRhK4 cells; type: toxicity, cell-based; conditions: read-out: Ratio CC50/IC50; method in brief: as §1
[6] = Therapeutic index, ratio of CC50 of rhesus monkey FRhK cells to IC50 of antiviral activity against Hepatitis A virus infected in rhesus monkey FRhK4 cells assessed as inhibition in viral adsorption using cells pre-incubated with compound for 24 hrs before viral infection for 1 hr by MTT assay; type: toxicity, cell-based; conditions: read-out: Ratio CC50/IC50; method in brief: as §2
[7] = Therapeutic index, ratio of CC50 of rhesus monkey FRhK cells to IC50 for antiviral activity against Hepatitis A virus infected in rhesus monkey FRhK4 cells assessed as inhibition in viral replication using cells pre-infected with virus before compound exposure for 72 hrs by MTT assay; type: toxicity, cell-based; conditions: read-out: Ratio CC50/IC50; method in brief: as §3
[8] = Inhibition of HAV 3C expressed in Escherichia coli BL21(DE3) pLysS using Dabcyl-GLRTQSND (edans) G as substrate preincubated for 3 mins before enzyme addition by fluorescence method; design: species or system Hepatovirus A
[9] = Inhibition of HAV 3C expressed in Escherichia coli BL21(DE3) pLysS using Dabcyl-GLRTQSND (edans) G as substrate preincubated for 3 mins before enzyme addition by fluorescence method based Cheng and Prusoff equation analysis; design: species or system Hepatovirus A
[10] = Inhibition of HRV 3C using chromogenic peptide substrate pre-incubated for 15 mins before substrate addition and measured after 1 to 2 hrs by colorimetric method
Method in brief: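 HRV 3C protease was assayed with a commercial screening kit, with reagents equilibrated to room temperature. Enzyme was incubated with compound for 15 min at room temperature, with enzyme and solvent controls. Substrate was then added and absorbance at 405 nm read in kinetic mode for 1–2 h at 37 °C.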

[11] = Binding affinity to Hepatitis A virus Protease 3C; design: species or system Hepatovirus A

SMILES | IC50 [1] [µg/mL] | CC50 at 48 h [2] [µg/mL] | IC50 [3] [µg/mL] | IC50 [4] [µg/mL] | selectivity ratio [5] | selectivity ratio at 1 h [6] | selectivity ratio at 72 h [7] | IC50 [8] [µM] | Ki [9] [µM] | IC50 [10] [µM] | pKd [11]
CCN(CC)CCSc1nnc(COc2ccc3c(-c4ccccc4)cc(=O)oc3c2)o1 | 81.6 (≈ 181 µM) | 245 (≈ 543 µM) | 3.18 (≈ 7.04 µM) | 7.65 (≈ 16.9 µM) | 3 | 77 | 32 | – | – | – | –
O=C(COc1ccc2c(-c3ccccc3)cc(=O)oc2c1)N/N=C1/C(=O)Nc2ccc(Br)cc21 | 13 (≈ 25.1 µM) | 951 (≈ 1830 µM) | 21.6 (≈ 41.7 µM) | 18.3 (≈ 35.3 µM) | 73 | 44 | 52 | – | – | – | –
C/C(=N\NC(=O)COc1ccc2c(-c3ccccc3)cc(=O)oc2c1)c1ccccc1 | 110 (≈ 265 µM) | 438 (≈ 1060 µM) | 219 (≈ 531 µM) | 730 (≈ 1770 µM) | 4 | 2 | 0.6 | – | – | – | –
O=c1cc(-c2ccccc2)c2ccc(OCc3nnc(SCCN4CCOCC4)o3)cc2o1 | 9.9 (≈ 21.3 µM) | 249 (≈ 535 µM) | 9.9 (≈ 21.3 µM) | 622 (≈ 1340 µM) | 25 | 25 | 0.4 | – | – | – | –
O=C(COc1ccc2c(-c3ccccc3)cc(=O)oc2c1)N/N=C1/C(=O)Nc2ccccc21 | 80.5 (≈ 183 µM) | 483 (≈ 1100 µM) | 242 (≈ 550 µM) | 121 (≈ 275 µM) | 6 | 2 | 4 | – | – | – | –
Nn1c(S)nnc1COc1ccc2c(-c3ccccc3)cc(=O)oc2c1 | 216 (≈ 590 µM) | 648 (≈ 1770 µM) | 3240 (≈ 8840 µM) | 72 (≈ 197 µM) | 3 | 0.2 | 9 | – | – | – | –
CNc1nnc(COc2ccc3c(-c4ccccc4)cc(=O)oc3c2)s1 | 2180 (≈ 5950 µM) | 435 (≈ 1190 µM) | 544 (≈ 1490 µM) | 145 (≈ 397 µM) | 0.2 | 0.8 | 3 | – | – | – | –
CN(C)CCSc1nnc(COc2ccc3c(-c4ccccc4)cc(=O)oc3c2)o1 | 44.8 (≈ 106 µM) | 897 (≈ 2120 µM) | 112 (≈ 264 µM) | 35.8 (≈ 84.5 µM) | 20 | 8 | 25 | – | – | – | –
C/C(=N\NC(=O)COc1ccc2c(-c3ccccc3)cc(=O)oc2c1)c1ccc(Br)cc1 | 1880 (≈ 3830 µM) | 752 (≈ 1530 µM) | 8.5 (≈ 17.3 µM) | 62.6 (≈ 127 µM) | 0.4 | 88 | 12 | 7.19 | 0.217 | 6.3 | 5.53
Cc1cc(C)n(C(=O)COc2ccc3c(-c4ccccc4)cc(=O)oc3c2)n1 | 37.6 (≈ 100 µM) | 753 (≈ 2010 µM) | 83.6 (≈ 223 µM) | 44.3 (≈ 118 µM) | 20 | 9 | 17 | – | – | – | –
CCNC(=S)NNC(=O)COc1ccc2c(-c3ccccc3)cc(=O)oc2c1 | 3.1 (≈ 7.8 µM) | 258 (≈ 649 µM) | 32.2 (≈ 81.1 µM) | 86 (≈ 216 µM) | 83 | 8 | 3 | 17.8 | 1.9 | 16.1 | 6.78
CNC(=S)NNC(=O)COc1ccc2c(-c3ccccc3)cc(=O)oc2c1 | 238 (≈ 620 µM) | 951 (≈ 2480 µM) | 11.9 (≈ 31 µM) | 63.4 (≈ 165 µM) | 4 | 80 | 15 | – | – | – | –
NNC(=O)COc1ccc2c(-c3ccccc3)cc(=O)oc2c1 | 3920 (≈ 12600 µM) | 785 (≈ 2530 µM) | 112 (≈ 361 µM) | 1120 (≈ 3610 µM) | 0.2 | 7 | 0.7 | – | – | – | –
Cn1c(COc2ccc3c(-c4ccccc4)cc(=O)oc3c2)n[nH]c1=S | 11.3 (≈ 30.9 µM) | 648 (≈ 1770 µM) | 1300 (≈ 3550 µM) | 13.5 (≈ 36.9 µM) | 57 | 0.5 | 48 | – | – | – | –
O=C(COc1ccc2c(-c3ccccc3)cc(=O)oc2c1)N/N=C1/C(=O)Nc2ccc(Cl)cc21 | 784 (≈ 1660 µM) | 549 (≈ 1160 µM) | 1100 (≈ 2320 µM) | 5490 (≈ 11600 µM) | 0.7 | 0.5 | 0.1 | – | – | – | –
CCn1c(COc2ccc3c(-c4ccccc4)cc(=O)oc3c2)n[nH]c1=S | 12.9 (≈ 34 µM) | 597 (≈ 1570 µM) | 49.7 (≈ 131 µM) | 82.7 (≈ 218 µM) | 46 | 12 | 7 | – | – | – | –
O=C(COc1ccc2c(-c3ccccc3)cc(=O)oc2c1)NN1C(=O)c2ccccc2C1=O | 106 (≈ 240 µM) | 951 (≈ 2160 µM) | 13 (≈ 29.5 µM) | 1360 (≈ 3080 µM) | 9 | 72 | 0.7 | – | – | – | –
CCOC(=O)COc1ccc2c(-c3ccccc3)cc(=O)oc2c1 | 1290 (≈ 3960 µM) | 900 (≈ 2770 µM) | 180 (≈ 555 µM) | 25.7 (≈ 79.2 µM) | 0.7 | 5 | 35 | – | – | – | –
C/C(=N\NC(=O)COc1ccc2c(-c3ccccc3)cc(=O)oc2c1)c1ccc(Cl)cc1 | 30.5 (≈ 68.2 µM) | 978 (≈ 2190 µM) | 44.4 (≈ 99.4 µM) | 10.7 (≈ 23.9 µM) | 32 | 22 | 91 | 5.94 | 0.104 | 4.13 | 5.51
O=c1cc(-c2ccccc2)c2ccc(OCc3n[nH]c(=S)o3)cc2o1 | 4.7 (≈ 13.3 µM) | 367 (≈ 1040 µM) | 184 (≈ 521 µM) | 7.34 (≈ 20.8 µM) | 78 | 2 | 50 | – | – | – | –
Nc1nc2c(ncn2COCCO)c(=O)[nH]1 [ACYCLOVIR] | 35.6 (≈ 158 µM) | > 1000 | 33.5 (≈ 149 µM) | 30.6 (≈ 136 µM) | 80 | 85 | 93 | – | – | – | –
CCn1c(COc2ccc3c(-c4ccccc4)cc(=O)oc3c2)nnc1SCCN1CCOCC1 | 47 (≈ 95.4 µM) | 942 (≈ 1910 µM) | 1180 (≈ 2390 µM) | 13.4 (≈ 27.2 µM) | 20 | 0.8 | 70 | – | – | – | –
CCNc1nnc(COc2ccc3c(-c4ccccc4)cc(=O)oc3c2)s1 | 64.5 (≈ 170 µM) | 129 (≈ 340 µM) | 18.4 (≈ 48.5 µM) | 25.8 (≈ 68 µM) | 2 | 7 | 5 | – | – | – | –
O=c1cc(-c2ccccc2)c2ccc(O)cc2o1 | 4.8 (≈ 20.1 µM) | 340 (≈ 1430 µM) | 1130 (≈ 4760 µM) | 42.5 (≈ 178 µM) | 70.8 | 0.3 | 8 | – | – | – | –
